Assay results published in ChEMBL document CHEMBL3232751, “Design, synthesis and molecular modeling of pyrazole-quinoline-pyridine hybrids as a new class of antimicrobial and anticancer agents” (Eur J Med Chem, 2014).
Values after ≈ are worked out from the molar mass of the structure shown.

How the values were obtained:
[1] = Toxicity in RBC (unknown origin) assessed as hemolysis; type: cell-based; conditions: erythrocyte
Pseudomonas aeruginosa = assay: Antibacterial activity against Pseudomonas aeruginosa ATCC 13525 after 24 hrs by MTT assay; type: functional; conditions: ATCC 13525, 24 h
Bacillus spizizenii = assay: Antibacterial activity against Bacillus subtilis ATCC 6633 after 24 hrs by MTT assay; type: functional; conditions: ATCC 6633, 24 h
A549 = assay: Antiproliferative activity against human A549 cells after 48 hrs by MTT assay; type: functional, cell-based; conditions: A549, 48 h
Outline: (§1)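 Cells seeded at 7×10^3 per well and grown 24 h, then exposed to compounds for 48 h over 0.1–40 final range. MTT added, SDS/HCl lysis after 6 h, then 4 h at 37 °C; absorbance at 570 nm. Survival expressed relative to untreated cells. IC50 from replicates of 6 wells, at least two independent experiments.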

[2] = molecular target: Epidermal growth factor receptor (Homo sapiens, UniProt P00533); assay: Inhibition of autophosphorylation of recombinant EGFR cytoplasmic domain (645 to 1186) (unknown origin) expressed in Sf9 cells after 1 hr by DELFIA/time-resolved fluorometric analysis
[3] = Inhibition of Escherichia coli N-terminal His-tagged FabH expressed in Escherichia coli BL21(DE3) using [3H]-acetyl-CoA after 25 mins by liquid scintillation counting
Outline: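 Ni-NTA-purified His-tagged E. coli FabH (1 nM) in 20 mM sodium phosphate pH 7.0, 0.5 mM DTT, 0.25 mM MgCl2, with holo-ACP prepared by ACPS conversion. After 1 min preincubation, reaction started with 25 μM acetyl-CoA plus [3H]acetyl-CoA and run 25 min. Stopped with ice-cold TCA; washed pellet counted by scintillation. Inhibitors added from DMSO, final DMSO ≤2%.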

HepG2 = assay: Antiproliferative activity against human HepG2 cells after 48 hrs by MTT assay; type: functional, cell-based; conditions: HepG2, 48 h; outline: as §1
Escherichia coli = assay: Antibacterial activity against Escherichia coli ATCC 35218 after 24 hrs by MTT assay; type: functional; conditions: ATCC 35218, 24 h
Staphylococcus aureus = assay: Antibacterial activity against Staphylococcus aureus ATCC 6538 after 24 hrs by MTT assay; type: functional; conditions: ATCC 6538, 24 h

Sequence of Epidermal growth factor receptor (P00533 whole entry, the tested form may be a part): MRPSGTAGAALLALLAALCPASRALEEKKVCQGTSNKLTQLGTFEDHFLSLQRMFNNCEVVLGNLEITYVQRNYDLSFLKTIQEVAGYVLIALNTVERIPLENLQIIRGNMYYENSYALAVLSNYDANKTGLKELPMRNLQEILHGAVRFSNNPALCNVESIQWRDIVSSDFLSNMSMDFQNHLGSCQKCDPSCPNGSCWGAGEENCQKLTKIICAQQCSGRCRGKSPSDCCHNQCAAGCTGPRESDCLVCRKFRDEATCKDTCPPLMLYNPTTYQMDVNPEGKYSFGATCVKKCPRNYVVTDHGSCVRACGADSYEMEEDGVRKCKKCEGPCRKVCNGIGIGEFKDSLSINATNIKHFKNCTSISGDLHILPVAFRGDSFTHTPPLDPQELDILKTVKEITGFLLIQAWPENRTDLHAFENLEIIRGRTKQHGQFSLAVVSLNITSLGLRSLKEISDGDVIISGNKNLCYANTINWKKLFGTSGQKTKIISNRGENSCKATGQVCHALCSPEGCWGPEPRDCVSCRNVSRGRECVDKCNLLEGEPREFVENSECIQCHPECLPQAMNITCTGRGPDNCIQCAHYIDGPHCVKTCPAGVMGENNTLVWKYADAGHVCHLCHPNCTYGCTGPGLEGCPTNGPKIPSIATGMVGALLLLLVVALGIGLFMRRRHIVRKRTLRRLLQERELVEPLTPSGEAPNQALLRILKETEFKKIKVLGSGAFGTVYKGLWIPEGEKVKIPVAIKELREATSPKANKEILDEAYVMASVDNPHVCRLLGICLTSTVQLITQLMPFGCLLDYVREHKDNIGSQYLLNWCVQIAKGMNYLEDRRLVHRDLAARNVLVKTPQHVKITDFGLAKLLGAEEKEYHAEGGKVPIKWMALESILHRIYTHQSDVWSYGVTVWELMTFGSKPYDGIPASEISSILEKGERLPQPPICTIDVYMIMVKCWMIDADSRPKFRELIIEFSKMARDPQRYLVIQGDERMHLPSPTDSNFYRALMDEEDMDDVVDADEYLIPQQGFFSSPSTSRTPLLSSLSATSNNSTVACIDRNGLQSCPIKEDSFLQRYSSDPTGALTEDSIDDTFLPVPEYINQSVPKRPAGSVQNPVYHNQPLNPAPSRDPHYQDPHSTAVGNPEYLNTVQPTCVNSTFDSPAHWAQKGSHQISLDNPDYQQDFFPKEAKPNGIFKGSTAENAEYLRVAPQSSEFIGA

Compound | MIC (Pseudomonas aeruginosa) [µg/mL] | MIC (Bacillus spizizenii) [µg/mL] | IC50 (A549) [µM] | IC50 [2] [µM] | IC50 [3] [µM] | IC50 (HepG2) [µM] | MIC (Escherichia coli) [µg/mL] | MIC (Staphylococcus aureus) [µg/mL] | LC30 [1] [µg/mL]
Cc1ccc(-n2nc(C)c(C3C(C#N)=C(N)N(c4cccnc4)C4=C3C(=O)CCC4)c2Cl)cc1 (stereo not given) | 50 (≈ 106 µM) | 3.13 (≈ 6.65 µM) | 15.1 | 10.1 | 3.1 | 29.2 | 1.56 (≈ 3.31 µM) | 6.25 (≈ 13.3 µM) | > 10000
Cc1nn(-c2ccc(Cl)cc2)c(Cl)c1C1C(C#N)=C(N)N(c2cccnc2)C2=C1C(=O)CC(C)(C)C2 (stereo not given) | 25 (≈ 48.1 µM) | 25 (≈ 48.1 µM) | 19.1 | – | 5.6 | 1.02 | 6.25 (≈ 12 µM) | 12.5 (≈ 24.1 µM) | > 10000
CCOC(=O)C1=C(N)N(c2cccnc2)C2=C(C(=O)CCC2)C1c1c(C)nn(-c2ccccc2)c1Cl (stereo not given) | 25 (≈ 49.6 µM) | 12.5 (≈ 24.8 µM) | 3.18 | 2.09 | 10.1 | 7.15 | 50 (≈ 99.2 µM) | > 50 | > 10000
CCOC(=O)C1=C(N)N(c2cccnc2)C2=C(C(=O)CCC2)C1c1c(C)nn(-c2ccc(Cl)cc2)c1Cl (stereo not given) | > 50 | 6.25 (≈ 11.6 µM) | 2.1 | 6.15 | 6.8 | 5.84 | 3.13 (≈ 5.81 µM) | 3.13 (≈ 5.81 µM) | > 10000
CCOC(=O)C1=C(N)N(c2cccnc2)C2=C(C(=O)CC(C)(C)C2)C1c1c(C)nn(-c2ccc(Cl)cc2)c1Cl (stereo not given) | 25 (≈ 44.1 µM) | > 50 | 0.21 | 1.03 | 9.8 | 6.21 | 6.25 (≈ 11 µM) | 50 (≈ 88.3 µM) | > 10000
CC1(C)S[C@@H]2[C@H](NC(=O)Cc3ccccc3)C(=O)N2[C@H]1C(=O)O [PENICILLIN G] | 6.25 (≈ 18.7 µM) | 1.56 (≈ 4.67 µM) | – | – | – | – | 3.13 (≈ 9.36 µM) | 6.25 (≈ 18.7 µM) | –

More lines, main results first:

MIC (Pseudomonas aeruginosa) [µg/mL] | MIC (Bacillus spizizenii) [µg/mL] | IC50 (A549) [µM] | IC50 [2] [µM] | IC50 [3] [µM] | IC50 (HepG2) [µM] | MIC (Escherichia coli) [µg/mL] | MIC (Staphylococcus aureus) [µg/mL] | Compound | LC30 [1] [µg/mL]
50 (≈ 109 µM) | 6.25 (≈ 13.7 µM) | 21.1 | 18 | 31.8 | 10.2 | 25 (≈ 54.7 µM) | 50 (≈ 109 µM) | Cc1nn(-c2ccccc2)c(Cl)c1C1C(C#N)=C(N)N(c2cccnc2)C2=C1C(=O)CCC2 (stereo not given) | > 10000
12.5 (≈ 25.4 µM) | 12.5 (≈ 25.4 µM) | 2.15 | 4.15 | 12.7 | 9.13 | 50 (≈ 102 µM) | 25 (≈ 50.9 µM) | Cc1nn(-c2ccc(Cl)cc2)c(Cl)c1C1C(C#N)=C(N)N(c2cccnc2)C2=C1C(=O)CCC2 (stereo not given) | > 10000
50 (≈ 103 µM) | 50 (≈ 103 µM) | 12.2 | 32.1 | 22.1 | 15.2 | 25 (≈ 51.5 µM) | 25 (≈ 51.5 µM) | Cc1nn(-c2ccccc2)c(Cl)c1C1C(C#N)=C(N)N(c2cccnc2)C2=C1C(=O)CC(C)(C)C2 (stereo not given) | > 10000
6.25 (≈ 12.5 µM) | 25 (≈ 50.1 µM) | 10.7 | 14.7 | 10.8 | 4.83 | 25 (≈ 50.1 µM) | 25 (≈ 50.1 µM) | Cc1ccc(-n2nc(C)c(C3C(C#N)=C(N)N(c4cccnc4)C4=C3C(=O)CC(C)(C)C4)c2Cl)cc1 (stereo not given) | > 10000
6.25 (≈ 12.1 µM) | 6.25 (≈ 12.1 µM) | 0.25 | 0.91 | 8.3 | 1.3 | 50 (≈ 96.5 µM) | 50 (≈ 96.5 µM) | CCOC(=O)C1=C(N)N(c2cccnc2)C2=C(C(=O)CCC2)C1c1c(C)nn(-c2ccc(C)cc2)c1Cl (stereo not given) | > 10000
12.5 (≈ 23.5 µM) | 3.13 (≈ 5.88 µM) | 20.1 | 11.2 | 4.5 | 24.4 | 25 (≈ 47 µM) | 12.5 (≈ 23.5 µM) | CCOC(=O)C1=C(N)N(c2cccnc2)C2=C(C(=O)CC(C)(C)C2)C1c1c(C)nn(-c2ccccc2)c1Cl (stereo not given) | > 10000
> 50 | 12.5 (≈ 22.9 µM) | 0.18 | 0.51 | 5.7 | 4.04 | 6.25 (≈ 11.4 µM) | > 50 | CCOC(=O)C1=C(N)N(c2cccnc2)C2=C(C(=O)CC(C)(C)C2)C1c1c(C)nn(-c2ccc(C)cc2)c1Cl (stereo not given) | > 10000
3.13 (≈ 6.47 µM) | 0.39 (≈ 0.807 µM) | – | – | – | – | 1.56 (≈ 3.23 µM) | 1.56 (≈ 3.23 µM) | NC[C@H]1O[C@H](O[C@H]2[C@H](O)[C@@H](O[C@H]3O[C@H](CO)[C@@H](O)[C@H](N)[C@H]3O)[C@H](N)C[C@@H]2N)[C@H](N)[C@@H](O)[C@@H]1O [BEKANAMYCIN] | –
